The values that follow come from BindingDB's records for doi:10.1124/dmd.106.013888 (Act, 2007).

Structures are written as SMILES. pIC50: −log10 of the molar value. A value given as a limit tells only on which side of the number the result lay.

The assay addresses T1, Lanosterol 14-alpha demethylase (Homo sapiens, UniProt Q16850).
T1 sequence (Q16850 whole entry): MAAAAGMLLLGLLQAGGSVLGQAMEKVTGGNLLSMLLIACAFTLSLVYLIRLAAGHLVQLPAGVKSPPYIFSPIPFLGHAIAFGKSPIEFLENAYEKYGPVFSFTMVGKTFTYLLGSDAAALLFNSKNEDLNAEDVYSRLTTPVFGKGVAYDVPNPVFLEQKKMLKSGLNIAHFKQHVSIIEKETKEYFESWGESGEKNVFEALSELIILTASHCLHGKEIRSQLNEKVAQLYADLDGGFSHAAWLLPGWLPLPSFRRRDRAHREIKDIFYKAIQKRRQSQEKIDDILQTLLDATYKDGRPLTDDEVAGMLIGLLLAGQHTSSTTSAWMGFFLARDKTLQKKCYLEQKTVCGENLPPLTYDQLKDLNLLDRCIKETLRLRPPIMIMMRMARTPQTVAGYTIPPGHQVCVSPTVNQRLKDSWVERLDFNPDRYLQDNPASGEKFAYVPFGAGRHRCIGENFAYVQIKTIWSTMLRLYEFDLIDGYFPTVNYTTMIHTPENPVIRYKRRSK
As to the kind of experiment: Inhibition of human CYP51 expressed in Topp 3 cells by lanosterol demethylase assay. The method in brief: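 0.5 ml phosphate buffer pH 7.4 with KCN, NADPH regenerating system, 60 min at 37 °C. Triene product extracted and quantified by chromatography (ergosterol internal standard). IC50 read from plot of % activity remaining vs concentration.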

One may read the pIC50 as −log10 of the IC50, conventionally taken in molar units. Read a high pIC50 as a low IC50. As for `O=c1c(CC[S+]([O-])c2ccccc2)c(O)n(-c2ccccc2)n1-c1ccccc1` (stereo unspecified) [1,2-Diphenyl-3,5-dioxo-4-(2-phenylsulfinylethyl)pyrazolidine], the pIC50 is under 3.70.
